SENP7 block: inhibitors of human SENP7 protease; recombinant SENP7, Z-RLRGG-aminoluciferin luminescence, 40 min; inhibition, % at 5 µM; 330,000 compounds, 1.5% hits;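 active means inhibition above about 50% at the single test dose, limit read from the data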;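 further: plate controls were DMSO with enzyme for no effect and no enzyme buffer wells for full effect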
SENP8 block-1: SENP8 (human) protease inhibition; Q96LD8; recombinant SENP8, Nedd8 substrate fluorescence; inhibition, % at 20 µM; 360,000 compounds, 0.64% hits; in the data active means inhibition mostly above about 40%, no sharp cut-off; inactive means mostly below about 27%
Target sequence (Q96LD8 whole entry, looked up): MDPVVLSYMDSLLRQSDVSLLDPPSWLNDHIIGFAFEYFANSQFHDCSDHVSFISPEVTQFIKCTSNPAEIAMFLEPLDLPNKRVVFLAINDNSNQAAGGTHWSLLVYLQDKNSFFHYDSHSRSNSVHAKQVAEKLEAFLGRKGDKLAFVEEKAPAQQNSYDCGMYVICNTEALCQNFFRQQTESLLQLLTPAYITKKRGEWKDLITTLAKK
SENP1 FRET inh: inhibitors of human SENP1 SUMO protease catalytic domain | inhibition, % at 10 µM | 360,000 compounds, 0.21% hits | Q9P0U3 | recombinant SENP1 catalytic domain, CyPet-SUMO1-YPet FRET cleavage;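 active means inhibition at least 30% at 10 µM, raw YFP signal under a set limit, fluorescence ratio 0.5 to 1.5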;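 further: 0% = enzyme with DMSO and 100% = no enzyme wells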
Target sequence (Q9P0U3 419-644 limits assumed): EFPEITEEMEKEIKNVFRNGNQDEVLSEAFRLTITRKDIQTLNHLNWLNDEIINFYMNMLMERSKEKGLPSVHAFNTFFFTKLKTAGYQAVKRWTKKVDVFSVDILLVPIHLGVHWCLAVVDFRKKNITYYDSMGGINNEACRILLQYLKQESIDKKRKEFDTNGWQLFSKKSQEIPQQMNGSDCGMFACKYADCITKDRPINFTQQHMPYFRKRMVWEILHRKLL
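System: Recombinant human SENP1 catalytic domain, His6-tagged | Incubation: Enzyme reaction for 50 min at room temperature, dark | Medium: Tris pH 8 with BME, BSA, NP40 and catalase | Also added: 25 nM SUMO1 FRET substrate | Compound: 10 µM single point, 0.5% DMSO | Measured by: FRET fluorescence in CFP and YFP emission channels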
SENP8 block-2: SENP8 protease inhibition | Q96LD8 | purified SENP8, Z-RLRGG-aminoluciferin cleavage, luminescence | inhibition, % at 10 µM | 330,000 compounds, 1.2% hits | AID 2540; in the data active means inhibition above about 50%
HSP90 inh: blocks HSP90-mediated luciferase refolding in reticulocyte lysate | Rabbit reticulocyte lysate, luciferase refolding luminescence, 3 h | inhibition, % at 5.6 µM | 290,000 compounds, 0.91% hits | AID 1789;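 active means inhibition above the screen-wide mean plus 3 SD, computed separately per campaign, cut at about 16% in these data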;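 further: 0% = DMSO wells and 100% = 60 µM geldanamycin wells; inhibitors lower the luminescence because luciferase stays unfolded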
SENP6 inh: inhibitors of human SENP6 protease; Recombinant SENP6 catalytic domain, aminoluciferin luminescence; inhibition, % at 10 µM; 330,000 compounds, 1.8% hits;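 active means inhibition above about 50% at the single tested dose, limit read from the data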;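 further: plate controls were DMSO wells with enzyme for no effect and DMSO wells lacking enzyme for full effect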
SENP8 conf: confirmation of human SENP8 protease inhibitors; shares compounds with SENP7 block; Recombinant SENP8, Z-RLRGG-aminoluciferin luminescence, 60 min; inhibition, % at 12.5 µM; 6,200 compounds, 40% hits;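 active means mean inhibition across replicates above about 50%, limit read from the data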
SENP6 confirm: human SENP6 inhibition, confirmed; shares compounds with SENP7 block; recombinant SENP6, Z-RLRGG-aminoluciferin luminescence; inhibition, % at 12.5 µM; 6,200 compounds, 58% hits
SENP7 conf: human SENP7 inhibition, confirmed; 6,200 compounds, 69% hits; inhibition, % at 12.5 µM; recombinant SENP7, Z-RLRGG-aminoluciferin luminescence, 40 min; shares compounds with SENP7 block
Casp3 select: inhibits human caspase-3 in SENP selectivity test; shares compounds with SENP7 block; purified caspase-3, Z-DEVD-aminoluciferin luminescence, 60 min; inhibition, % at 12.5 µM; 6,200 compounds, 60% hits; AID 488918;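 active means mean inhibition above about 50%, limit read from the data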;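 further: plate controls were enzyme with DMSO for no effect and wells without caspase-3 for full effect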
Luc interf: interferes with luciferase luminescence in SENP counter-screen; shares compounds with SENP7 block; Pre-incubated SENP8/Z-RLRGG-aminoluciferin, luciferase luminescence interference; inhibition, % at 12.5 µM; 6,200 compounds, 39% hits; AID 488919;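 active means mean inhibition above about 50% when retested at one dose, limit read from the data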;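 further: plate controls were DMSO wells with completed reaction for no effect and substrate without enzyme for full effect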
Active calls of the source: *; i = inactive; / = not tested or not shown. In the library only some 2.9% were active in any assay of this set; here they are far more common.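 How the source made its calls, unless noted: active means mean inhibition above about 50% in the one-dose retest (limit read from the data); inactive means the rest.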

SMILES	SENP7 block	SENP8 block-1	SENP1 FRET inh	SENP8 block-2	HSP90 inh	SENP6 inh	SENP8 conf	SENP6 confirm	SENP7 conf	Casp3 select	Luc interf
CC(=O)Oc1ccc2oc(/C=C/N(C)C)c([N+](=O)[O-])c2c1	-2	38	-1	1	5	9	/	/	/	/	/
COc1cc(C(=O)N/C(=C\c2cn(S(=O)(=O)N(C)C)c3ccccc23)C(=O)N2CCCC2)cc(OC)c1OC	-4	-2	-1	-5	-6	-12	/	/	/	/	/
O=C(COC(=O)c1cccs1)c1ccccc1	83*	28	2	79*	1	90*	78*	80*	96*	89*	84*
c1ccc(-c2nnc(-c3ccncc3)o2)cc1	-6	39	0	-2	-2	6	/	/	/	/	/
O=C(COC(=O)C1CC1)Nc1ccc(Cl)cn1	4	-31	-15	1	/	11	/	/	/	/	/
Cc1ccc(NC2=Nc3ccccc3CC2)cc1	37	12	-1	43	16	52*	64*	61*	88*	84*	42
O=C(Nc1nc2c(F)cc(F)cc2s1)c1ccccn1	93*	-8	-8	64*	2	70*	61*	69*	31	79*	14
CC(NS(=O)(=O)c1c(N)n(C)c(=O)n(C)c1=O)c1ccccc1 (stereo not drawn)	-9	5	-2	-3	-2	0	/	/	/	/	/
O=C(/C=C/c1ccccc1Cl)Nc1ccncc1	30	25	-1	35	-7	62*	26	21	68*	29	58*
c1ccc(-c2nc3c(ccc4ccccc43)[nH]2)nc1	76*	-374	5	67*	-3	73*	83*	79*	95*	76*	82*
COc1ccc(N=Cc2oc3ccc4ccccc4c3c2O)cc1	-7	-58	-25	-18	0	3	/	/	/	/	/
CS(=O)(=O)c1ccc(NC(=O)c2cccc(S(=O)(=O)N3CCN(Cc4ccccc4)CC3)c2)cc1	-2	2	2	-3	0	-7	/	/	/	/	/
N/C(=N/OC(=O)c1ccccc1Cl)c1nonc1N	99*	-1	2	96*	-3	97*	100*	101*	104*	99*	98*
COc1cccc(-c2nc(-c3ccc(C(=O)O)cc3)no2)c1	97*	-12	2	95*	/	99*	99*	100*	103*	99*	86*
COc1cccc2c1C(=O)O/C2=C/c1ccc2c(c1)OCO2	98*	i	7	88*	0	19	22	19	22	74*	-11
COc1ccc(C(=O)C2CCN(CC(=O)Nc3ccc(C)cc3)CC2)cc1	9	10	1	-4	5	-12	/	/	/	/	/
CC1NC(=O)COC1c1ccccc1 (stereo not drawn)	/	7	0	/	/	/	/	/	/	/	/
c1ccc(-c2ccccc2-c2nc(-c3ccncc3)no2)cc1	8	17	1	5	2	-11	/	/	/	/	/
Oc1cccc(Nc2ncnc3c2oc2ccccc23)c1	71*	-222	2	62*	-3	70*	64*	66*	92*	69*	80*
Cc1[nH][nH]c(=O)c1C(c1cc2c(cc1Br)OCO2)c1c(C)[nH][nH]c1=O	-1	7	2	-4	2	14	/	/	/	/	/
CC(C)OC(=O)CC(=O)c1sc2nc3c(cc2c1N)CN(C)CC3	-8	/	/	1	1	54*	4	4	-7	1	-6
Cc1cc(Nc2ccccc2C(=O)O)n2ncnc2n1	/	-229	0	/	/	/	/	/	/	/	/
